# Measurements taken from ChEMBL document CHEMBL1144068, “Synthesis and biological evaluation of analogues of cryptolepine, an alkaloid isolated from the Suriname rainforest” (J Nat Prod, 1999).
# Active and inactive are the calls of the source. The rule behind the calls is not given here.
# Tests used:
# Saccharomyces cerevisiae [1] = assay: Growth inhibition of Saccharomyces cerevisiae 1138 mutant by yeast bioassay; type: functional
# M109 = assay: Cytotoxicity against mouse M109 cells; type: functional, cell-based
# Summary of the method: (§1)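 Cell-culture cytotoxicity in a 25-line panel by standard methods. Activity given as IC50 in µM.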
# A2780 [2] = assay: Cell cycle arrest in human A2780 cells overexpressing wild type p53 by accumulation at G1 phase at 5 X respective cytotoxic IC50 after 24 hrs by FACS; type: functional, cell-based
# Summary of the method: (§2)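 Flow cytometry (FACS) of A2780/p53wt cells after 24 h exposure at increasing multiples of each compound's own IC50, scored for G1 arrest and apoptosis; A2780/mutp53 cells run alongside.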
# A2780 [3] = assay: Induction of apoptosis in human A2780 cells overexpressing wild type p53 at >5 X respective cytotoxic IC50 after 24 hrs; type: functional, cell-based; summary of the method: as §2
# A-431 = assay: Cytotoxicity against human A431 cells; type: functional, cell-based; summary of the method: as §1
# MLF = assay: Cytotoxicity against MLF cells; type: cell-based; conditions: Mus musculus; summary of the method: as §1
# [4] = Cytotoxicity against human OVACR3 cells; type: functional, cell-based; summary of the method: as §1
# Saccharomyces cerevisiae [5] = assay: Growth inhibition of Saccharomyces cerevisiae 1353 mutant by yeast bioassay; type: functional
# Saccharomyces cerevisiae [6] = assay: Growth inhibition of Saccharomyces cerevisiae 1140 mutant by yeast bioassay; type: functional
Structure (SMILES),IC12 (Saccharomyces cerevisiae [1]),also measured
Cn1c2ccccc2c2c1cc1ccccc1[n+]2C.O=S(=O)([O-])C(F)(F)F,5 µg/mL,IC50 (M109): < 10000 nM
c1ccc(Cn2c3ccccc3c3nc4ccccc4cc32)cc1,> 400 µg/mL,–
CC[n+]1c2ccccc2cc2[nH]c3ccccc3c21.[I-],40 µg/mL,IC50 (M109): < 50000 nM
COC(=O)c1c2ccccc2nc2c1[nH]c1ccccc12,40 µg/mL,IC50 (M109): < 10000 nM
O=c1c2c3ccccc3nc3c4ccccc4n(c(=O)c4c5ccccc5nc5c6ccccc6n1c54)c32,> 400 µg/mL,–
CCCCn1c2ccccc2c2c1cc1ccccc1[n+]2C.O=S(=O)([O-])C(F)(F)F,90 µg/mL,–
COC(=O)c1c2cc(Br)ccc2nc2c1[nH]c1ccccc12,100 µg/mL,–
c1ccc2nc3c(cc2c1)[nH]c1ccccc13 [QUINDOLINE],150 µg/mL,–
O=c1c2ccccc2[nH]c2c1oc1ccccc12,> 400 µg/mL,–
CCn1c2ccccc2c2c1cc1ccccc1[n+]2C.O=S(=O)([O-])C(F)(F)F,80 µg/mL,–
c1ccc2nc3c(cc2c1)oc1ccccc13,> 400 µg/mL,–
Ic1c2ccccc2nc2c1oc1ccccc12,> 400 µg/mL,–
OCc1c2ccccc2nc2c1[nH]c1ccccc12,125 µg/mL,–
O=Cc1c2ccccc2nc2c1[nH]c1ccccc12,> 400 µg/mL,–
O=C1OCc2c3ccccc3nc3c4ccccc4n1c23,50 µg/mL,IC50 (M109): < 10000 nM
C[n+]1c2ccccc2cc2[nH]c3ccccc3c21 [listing 1 of 2 here],–,Activity (A2780 [2]): Active; Activity (A2780 [3]): Dose-dependent effect
O=C(O)c1c2nc3ccccc3c-2[nH]c2ccccc12,> 400 µg/mL,–

Structure (SMILES),IC12 (Saccharomyces cerevisiae [1]),also measured
C[n+]1c2ccccc2cc2oc3ccccc3c21.[I-],400 µg/mL,–
C=CCn1c2ccccc2c2c1cc1ccccc1[n+]2C.O=S(=O)([O-])C(F)(F)F,200 µg/mL,–
C[n+]1c2ccccc2cc2[nH]c3ccccc3c21.[I-] [CRYPTOLEPTINE IODIDE],1.5 µg/mL,–
O=C(OCCOC(=O)c1c2ccccc2nc2c1[nH]c1ccccc12)c1c2ccccc2nc2c1[nH]c1ccccc12,> 400 µg/mL,–
C[n+]1c2ccccc2cc2[n-]c3ccccc3c21 [CRYPTOLEPINE],0.5 µg/mL,–
Clc1c2ccccc2nc2c1oc1ccccc12,> 400 µg/mL,–
CC(CO)(CO)NCc1c2ccccc2nc2c1[nH]c1ccccc12,> 400 µg/mL,–
CC(=O)n1c2ccccc2c2nc3ccccc3cc21,80 µg/mL,–
Cc1c2nc3ccccc3c-2[nH]c2ccccc12,50 µg/mL,IC50 (M109): < 10000 nM
CC(=O)n1c2ccccc2c2c1cc1ccccc1[n+]2C.[Cl-],5 µg/mL,IC50 (A-431): 340 nM; Activity (A2780 [2]): Active; IC50 (MLF): 4900 nM; Activity (A2780 [3]): Dose-dependent effect; IC50 [4]: 500 nM; IC50 (M109): < 1000 nM
C[n+]1c2ccccc2cc2[n-]c3ccccc3c21.Cl [CRYPTOLEPINE HYDROCHLORIDE],0.6 µg/mL,IC12 (Saccharomyces cerevisiae [5]): 0.6 µg/mL; IC12 (Saccharomyces cerevisiae [6]): 0.6 µg/mL; IC50 (M109): < 1 µg/mL
NC(=O)c1c2cc(Br)ccc2nc2c1[nH]c1ccccc12,400 µg/mL,–
C[n+]1c2ccccc2cc2[nH]c3ccccc3c21 [listing 2 of 2 here],–,IC50 (A-431): 340 nM; IC50 (MLF): 4900 nM; IC50 [4]: 500 nM; IC50 (M109): < 1000 nM
CCCn1c2ccccc2c2c1cc1ccccc1[n+]2C.O=S(=O)([O-])C(F)(F)F,125 µg/mL,–
CCC[n+]1c2ccccc2cc2[nH]c3ccccc3c21.[I-],400 µg/mL,–
O=C(OCCO)c1c2ccccc2nc2c1[nH]c1ccccc12,> 400 µg/mL,–
CCCC[n+]1c2ccccc2cc2[nH]c3ccccc3c21.[Br-],> 400 µg/mL,–
